Results published in ChEMBL document CHEMBL3352714, “Synthesis, in Vitro Covalent Binding Evaluation, and Metabolism of (14)C-Labeled Inhibitors of 11β-HSD1” (ACS Med Chem Lett, 2014).
Each block holds one compound with its values, some of them ahead of it.

Assays:
Liver microsome [1] = experiment: Oxidative metabolism in human liver microsomes assessed as protein covalent binding measured per mg protein at 10 uM after 1 hr in presence of NADPH
Liver microsome [2] = experiment: Oxidative metabolism in human liver microsomes assessed as protein covalent binding measured per mg protein at 10 uM after 1 hr in presence of NADPH
[3] = Drug metabolism in human hepatocytes assessed as total turnover after 2 hrs by LC-MS/MS-radiometric analysis; type: ADME, cell-based, Hepatocyte; conditions: read-out: Drug metabolism
Summary of the method: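 14C-labeled compound incubated with human hepatocytes. Parent and radiolabeled metabolites were analyzed by tandem LC–MS/MS with radiometric detection and expressed as % of administered dose.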

Cynomolgus monkey = conditions: Macaca fascicularis; at 10 mg/kg
[4] = Half life in cynomolgus monkey at 0.5 mg/kg, iv; type: ADME, organism-based, Macaca fascicularis; parameters: dose 0.5 mg/kg, route intravenous; conditions: in vivo
Summary of the method: (§1)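 Intravenous dose 0.5 mg/kg, formulated in 10% N,N-dimethylacetamide, 10% ethanol, 40% propylene glycol and 40% water. Values are averages of three animals per species.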

[5] = Clearance in rat at 0.5 mg/kg, iv; type: ADME, organism-based; parameters: dose 0.5 mg/kg, route intravenous; conditions: in vivo; summary of the method: as §1
[6] = Oral bioavailability in rat at 2 mg/kg; type: ADME, organism-based; conditions: in vivo
Summary of the method: (§2)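 Oral dose 2.0 mg/kg. Rat and dog received a solution in 15% HPβCD in Ora-Plus. Cynomolgus monkey received a suspension in 1% Tween 80 and 1% methylcellulose (4000 cps) in deionized water. Values are averages of three animals; iv reference dose was 0.5 mg/kg.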

[7] = Oral bioavailability in dog at 2 mg/kg; type: ADME, organism-based, Canis lupus familiaris; conditions: in vivo; summary of the method: as §2
[8] = Volume of distribution at steady state in rat at 0.5 mg/kg, iv; type: ADME, organism-based; parameters: dose 0.5 mg/kg, route intravenous; conditions: in vivo, read-out: Vdss; summary of the method: as §1
[9] = Cmax in dog at 2 mg/kg, po; type: ADME, organism-based, Canis lupus familiaris; parameters: dose 2 mg/kg, route oral; conditions: in vivo; summary of the method: as §2
[10] = Oral bioavailability in cynomolgus monkey at 2 mg/kg; type: ADME, organism-based, Macaca fascicularis; conditions: in vivo; summary of the method: as §2
[11] = Volume of distribution at steady state in dog at 0.5 mg/kg, iv; type: ADME, organism-based, Canis lupus familiaris; parameters: dose 0.5 mg/kg, route intravenous; conditions: in vivo, read-out: Vdss; summary of the method: as §1
[12] = Half life in dog at 0.5 mg/kg, iv; type: ADME, organism-based, Canis lupus familiaris; parameters: dose 0.5 mg/kg, route intravenous; conditions: in vivo; summary of the method: as §1
[13] = Cmax in cynomolgus monkey at 2 mg/kg, po; type: ADME, organism-based, Macaca fascicularis; parameters: dose 2 mg/kg, route oral; conditions: in vivo; summary of the method: as §2
[14] = Volume of distribution at steady state in cynomolgus monkey at 0.5 mg/kg, iv; type: ADME, organism-based, Macaca fascicularis; parameters: dose 0.5 mg/kg, route intravenous; conditions: in vivo, read-out: Vdss; summary of the method: as §1
[15] = Clearance in dog at 0.5 mg/kg, iv; type: ADME, organism-based, Canis lupus familiaris; parameters: dose 0.5 mg/kg, route intravenous; conditions: in vivo; summary of the method: as §1
[16] = Half life in rat at 0.5 mg/kg, iv; type: ADME, organism-based; parameters: dose 0.5 mg/kg, route intravenous; conditions: in vivo; summary of the method: as §1
[17] = Clearance in cynomolgus monkey at 0.5 mg/kg, iv; type: ADME, organism-based, Macaca fascicularis; parameters: dose 0.5 mg/kg, route intravenous; conditions: in vivo; summary of the method: as §1
[18] = Cmax in rat at 2 mg/kg, po; type: ADME, organism-based; parameters: dose 2 mg/kg, route oral; conditions: in vivo; summary of the method: as §2

Structure (SMILES): c1ccc2ccccc2c1
PB (Liver microsome [1]): 420 pmol

Structure (SMILES): C[C@@H]1CN(CC2(C(N)=O)CC2)[14CH2][14CH2]N1S(=O)(=O)c1ccc([C@](C)(O)C(F)(F)F)cc1
PB (Liver microsome [2]): 70 pmol | PB (Liver microsome [1]): 70 pmol

Structure (SMILES): C[C@](O)(c1ccc(S(=O)(=O)c2ccc([14C]#N)cc2Cl)cc1)C(F)(F)F
metabolised at 2 h [3]: 9.8% | PB (Liver microsome [2]): 370 pmol | PB (Liver microsome [1]): 370 pmol

Now from value to compound, other results behind:

PB (Liver microsome [2]): 15 pmol | PB (Liver microsome [1]): 15 pmol
Structure (SMILES): C[C@](O)(c1ccc(C(=O)N(C2CC2)[C@H]2CC[C@](CO[14C](N)=O)(c3ccc(F)cc3)CC2)cc1)C(F)(F)F

half-life [4]: 27 h | clearance [5]: 0.683 mL/min/kg | bioavailability [6]: 72% | bioavailability [7]: 88% | Vd [8]: 2.3 L/kg | Cmax [9]: 1840 ng/mL | bioavailability [10]: 38% | Vd [11]: 1.2 L/kg | half-life [12]: 78 h | Cmax [13]: 211 ng/mL | Vd [14]: 1 L/kg | clearance [15]: 0.2 mL/min/kg | half-life [16]: 43 h | clearance [17]: 0.483 mL/min/kg | Cmax [18]: 1130 ng/mL
Structure (SMILES): C[C@](O)(c1ccc(C(=O)N(C2CC2)[C@H]2CC[C@](COC(N)=O)(c3ccc(F)cc3)CC2)cc1)C(F)(F)F (mixture of isomers)
inhibition (Cynomolgus monkey): Dose-dependent effect
